This is an account of results in ChEMBL document CHEMBL1123352, “Anticonvulsant activity of 2- and 3-aminobenzanilides” (J Med Chem, 1986).

Usually ED50 stands for the dose at which the effect has come halfway, by size or by number of responders. Read a low ED50 as an effect at a small dose. A word on the TD50: it is the 50% point of the dose-response relation for the toxic effect studied.

Several values for one entry are separate records, joined by “and”; a condition that tells them apart may be missing. Equal entries are not always repeated. Activity calls are given as the source filed them. The calls are words filed in the database; no cut-off is given here.

Data set [1] deals with Mus musculus. In words: Anticonvulsant activity against subcutaneous pentylenetetrazole induced convulsions in mice 4 hr after ip administration of 600 mg/kg. It is filed as functional, organism-based. Set-up: dose 600 mg/kg. Put shortly:
(§1)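 Male Carworth Farms No. 1 mice were dosed ip with compound in 30% PEG 400, at 30–600 mg/kg, and read at 30 min and 4 h. Pentylenetetrazole was given at 85 mg/kg as a 0.5% solution sc in the posterior midline. Protection meant no single episode of clonic spasms lasting at least 5 s over a 30-min observation.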

The test system of data set [2] is Mus musculus. Nature of the data set: Anticonvulsant activity against subcutaneous pentylenetetrazole induced convulsions in mice 30 min after ip administration of 600 mg/kg. Format: functional, organism-based. Set-up: dose 600 mg/kg. Put shortly: as §1
In data set [3] the test system is Mus musculus. Nature of the data set: Anticonvulsant activity against maximal electroshock (MES)-induced seizures in mice 4 hours after ip administration of 300 mg/kg; A=Active. Format: functional, organism-based. Set-up: dose 300 mg/kg. Put shortly: (§2)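 Male Carworth Farms No. 1 mice were dosed ip with compound in 30% polyethylene glycol 400, at 30, 100 and 300 mg/kg and sometimes 600 mg/kg, and tested 30 min and 4 h later. A drop of 0.9% saline went in the eye, then 60-cycle AC at 50 mA was given for 0.2 s via corneal electrodes. Protection meant abolition of hind limb tonic extension.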

The subject of data set [4] is Mus musculus. In words: Compound was tested for toxicity by rotarod assay method in mice after intraperitoneal administration after 4 hours at 600 mg/kg; no activity. Format: organism-based. Set-up: dose 600 mg/kg, route intraperitoneal. To be noted: in vivo, ip.
In data set [5] the test system is Mus musculus. In words: Anticonvulsant activity against maximal electroshock (MES) induced seizures in mice 30 minutes after ip administration of 600 mg/kg; A=Active. It is filed as functional, organism-based. Set-up: dose 600 mg/kg. Put shortly:
as §2
In general terms: In the maximal electroshock model the usual endpoint is tonic extension of the hind limbs.

For data set [6], the system named is Mus musculus. In words: Compound was tested for toxicity by rotarod assay method in mice 30 min after ip administration of 600 mg/kg; no activity. Set-up: dose 600 mg/kg, route intraperitoneal. Format: organism-based. The settings on record: in vivo, 0.5 h. Background: Falling from the rotarod earlier than controls is read as motor impairment.
For data set [7], the system named is Mus musculus. In words: Compound was tested for toxicity by rotarod assay method in mice 30 min after ip administration of 600 mg/kg; A=Active. It is filed as organism-based. Set-up: dose 600 mg/kg, route intraperitoneal. The settings on record: in vivo, 0.5 h.
Data set [8] is filed under the species Mus musculus. Nature of the data set: Anticonvulsant activity against maximal electroshock (MES)-induced seizures in mice. It is filed as functional. Put shortly:
as §2

A short description of data set [9]: (§3) Compound for toxicity by rotarod assay method in mice after administration. Format: organism-based. To be noted: mouse, in vivo. Put shortly: (§4)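 Neurologic deficit was tested in male Carworth Farms No. 1 mice 30 min and 4 h after ip dosing in 30% PEG 400, at 30–600 mg/kg. Each mouse was placed on a 1-in.-diameter knurled plastic rod turning at 6 rpm. Toxicity meant failing to stay on the rod for 1 min.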

Data set [10] relates to Mus musculus. Nature of the data set: Compound was tested for toxicity by rotarod assay method in mice 4 hours after ip administration of 600 mg/kg; A=Active. The settings on record: in vivo. It is filed as organism-based. On the set-up: dose 600 mg/kg, route intraperitoneal.
A short description of data set [11]: Protective index measured as the ratio between TD50 and ED50. Format: ADME.
The subject of data set [12] is Mus musculus. In words: Anticonvulsant activity against maximal electroshock (MES) induced seizures in mice 4 hours after ip administration of 100 mg/kg; A=Active. Set-up: dose 100 mg/kg. It is filed as functional, organism-based. Put shortly:
as §2

Data set [13] has as its system Mus musculus. Nature of the data set: Anticonvulsant activity against maximal electroshock (MES) induced seizures in mice 30 minutes after ip administration of 30 mg/kg; A=Active. Set-up: dose 30 mg/kg. Format: functional, organism-based. Put shortly: as §2
Data set [14] concerns Mus musculus. Nature of the data set: Compound for anticonvulsant activity against subcutaneous pentylenetetrazole-induced convulsions in mice after administration. Format: functional. The settings on record: sc. Put shortly: as §1
The subject of data set [15] is Mus musculus. In words: Compound for anticonvulsant activity against maximal electroshock (MES)-induced seizures in mice after administration. Format: functional. Put shortly:
as §2

In data set [16] the test system is Mus musculus. Nature of the data set: Compound was tested for toxicity by rotarod assay method in mice after intraperitoneal administration after 4 hours; A=Active. Format: organism-based. The settings on record: in vivo, ip.
The subject of data set [17] is Mus musculus. In words: Compound was tested for toxicity by rotarod assay method in mice 30 min after ip administration of 300 mg/kg; A=Active. It is filed as organism-based. To be noted: in vivo, 0.5 h. On the set-up: dose 300 mg/kg, route intraperitoneal.
Data set [18] deals with Mus musculus. Nature of the data set: Anticonvulsant activity against maximal electroshock (MES) induced seizures in mice 4 hours after ip administration of 600 mg/kg; A=Active. It is filed as functional, organism-based. On the set-up: dose 600 mg/kg. Put shortly: as §2
The subject of data set [19] is Mus musculus. Nature of the data set: Anticonvulsant activity against maximal electroshock (MES) induced seizures in mice 30 minutes after ip administration of 300 mg/kg; A=Active. Format: functional, organism-based. Set-up: dose 300 mg/kg. Put shortly:
as §2

The subject of data set [20] is Mus musculus. The data set is described as §3. Format: organism-based. To be noted: in vivo. Put shortly: as §4
For data set [21], the system named is Mus musculus. In words: Anticonvulsant activity against maximal electroshock (MES) induced seizures in mice 4 hours after ip administration of 600 mg/kg. It is filed as functional, organism-based. Set-up: dose 600 mg/kg. Put shortly:
as §2

Data set [22] has as its system Mus musculus. Nature of the data set: Compound was tested for toxicity by rotarod assay method in mice 4 hours after ip administration of 600 mg/kg; NA=No activity. It is filed as organism-based. Set-up: dose 600 mg/kg, route intraperitoneal. The settings on record: in vivo.
Data set [23] has as its system Mus musculus. In words: Anticonvulsant activity against sc pentylenetetrazole induced convulsions in mice 30 minutes after ip administration of 600 mg/kg; A=Active. It is filed as functional, organism-based. On the set-up: dose 600 mg/kg. Put shortly: as §1
In data set [24] the test system is Mus musculus. Nature of the data set: Anticonvulsant activity against maximal electroshock (MES) induced seizures in mice […] after ip administration of 600 mg/kg; NA=No activity. It is filed as functional, organism-based. On the set-up: dose 600 mg/kg. Put shortly:
as §2

The test system of data set [25] is Mus musculus. In words: Compound was tested for toxicity by rotarod assay method in mice 30 min after ip administration of 600 mg/kg; No activity. The settings on record: in vivo, 0.5 h. It is filed as organism-based. Set-up: dose 600 mg/kg, route intraperitoneal.
Data set [26] concerns Mus musculus. Nature of the data set: Anticonvulsant activity against sc pentylenetetrazole-induced convulsions in mice 4 hr after ip administration of 600 mg/kg; A=Active. Format: functional, organism-based. Set-up: dose 600 mg/kg. Put shortly:
as §1

In data set [27] the test system is Mus musculus. Nature of the data set: Anticonvulsant activity against sc pentylenetetrazole-induced convulsions in mice 30 minutes after ip administration of 300 mg/kg; A=Active. It is filed as functional, organism-based. Set-up: dose 300 mg/kg. Put shortly: as §1
In data set [28] the test system is Mus musculus. Nature of the data set: Anticonvulsant activity against maximal electroshock (MES) induced seizures in mice 30 minutes after ip administration of 100 mg/kg; A=Active. Format: functional, organism-based. Set-up: dose 100 mg/kg. Put shortly: as §2

As for `Cc1cccc(C(C)C)c1NC(=O)c1cccc(N)c1`, the Anticonvulsant activity result with Mus musculus [1] and in the data set on Mus musculus [2] was “inactive” throughout. Also, the Anticonvulsant activity result in the data set on Mus musculus [3] and in the data set with Mus musculus [5] was “Active” each time. Besides, the Toxicity result in the data set with Mus musculus [4] and in the data set on Mus musculus [6] was “Not Active” in each case.

With `Cc1cccc(C)c1NC(=O)c1cccc(N)c1`, the Toxicity result in the data set with Mus musculus [7] and in the data set with Mus musculus [10] was “Active” throughout. For the same compound, it took a dose of 13.5 mg/kg to reach the 50% effect level in the data set filed under Mus musculus [8] (ED50). The Anticonvulsant activity entry in the data set on Mus musculus [1] and in the data set on Mus musculus [2] was “inactive” in each case. In data set [9], the TD50 is 285 mg/kg. In addition, the selectivity ratio in [11] (read-out: PI) is 21.1. Besides, the Anticonvulsant activity entry in the data set on Mus musculus [12] and in the data set on Mus musculus [13] was “Active” in each case.

As to `CCCC(CCC)C(=O)O` [VALPROIC ACID], the ED50 in the data set on Mus musculus [14] was found to be 149 mg/kg; with Mus musculus [15], 272 mg/kg.

For the compound `CC(C)c1ccccc1NC(=O)c1cccc(N)c1`, the Toxicity result with Mus musculus [16] and in the data set on Mus musculus [17] was “Active” throughout. Moreover, the Anticonvulsant activity result with Mus musculus [1] and in the data set with Mus musculus [2] was “inactive” each time. Further, the Anticonvulsant activity result in the data set on Mus musculus [18] and in the data set on Mus musculus [19] was “Active” throughout.

Take `CC(NC(=O)c1ccc(N)cc1)c1ccccc1` (stereo not drawn): in the data set with Mus musculus [20], the TD50 came out at 170.78 mg/kg. Moreover, the PI in [11] is 9.5 and 4.1.

Consider `Cc1cccc(NC(=O)c2ccccc2N)c1C`, for which the Anticonvulsant activity result in the data set on Mus musculus [21], with Mus musculus [1] and in the data set with Mus musculus [24] was “inactive” each time. Besides, the Toxicity entry is recorded as “Active” in the data set on Mus musculus [7] and “Not Active” in the data set on Mus musculus [22]. Further, the Anticonvulsant activity result with Mus musculus [23] is “Active”.

Turning to `Cc1ccc(NC(=O)c2cccc(N)c2)cc1C`, the Anticonvulsant activity result in the data set on Mus musculus [21] and in the data set with Mus musculus [1] was “inactive” throughout. Further, the Toxicity result in the data set on Mus musculus [25] and in the data set on Mus musculus [22] was “Not Active” in each case. In addition, the Anticonvulsant activity entry in the data set with Mus musculus [23] and in the data set with Mus musculus [5] was “Active” in each case.

For `Cc1cccc(NC(=O)c2cccc(N)c2)c1`, the Toxicity result in the data set on Mus musculus [17] and with Mus musculus [10] was “Active” in each case. The Anticonvulsant activity entry with Mus musculus [26], in the data set on Mus musculus [27], in the data set with Mus musculus [28] and in the data set with Mus musculus [18] was “Active” throughout.
